Conditions in all cases: in vivo
For data set [1], the system named is Rattus norvegicus. In words: Saluretic property was estimated by the excretion of Na+ in rat administered orally; microequiv of Na+ at 16.5 mg/kg […]. Also on record: dose 16.5 mg/kg. It counts as ADME, organism-based. In outline: (§1)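 Rats dosed orally; urinary Na+ excretion (microequiv) scored per dose level. Each score is the geometric mean of three animals per cage, with three cages per dose.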

The species named for data set [2] is Rattus norvegicus. In words: Saluretic property (excretion of Na+ in rat). The format is ADME, organism-based. Summed up: as §1
In data set [3] the test system is Rattus norvegicus. Briefly: Saluretic property (excretion of Na+ in rat after PO dosing). It counts as ADME, organism-based. Summed up: as §1
Data set [4] deals with Rattus norvegicus. In words: Saluretic property was estimated by the excretion of Na+ in rat administered orally; microequiv of Na+ at 5 mg/kg […]. Also on record: dose 5 mg/kg. The format is ADME, organism-based. Summed up:
as §1

In data set [5] the test system is Canis familiaris. Briefly: Saluretic property was estimated by the excretion of Na+ in dog administered intravenously; microequiv of Na+/min at 5 mg/kg iv stat, 0-99. Also on record: dose 5 mg/kg, route intravenous. The format is ADME, organism-based, Canis lupus familiaris. In outline: (§2)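 Dogs of 15-20 kg were given a single stat intravenous dose of 5 mg/kg and Na+ excretion was measured in microequiv/min. The score is the average of two dogs, or three where designated.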

Data set [6] has as its system Canis familiaris. In words: Saluretic property was estimated by the excretion of Na+ in dog administered intravenously; microequiv of Na+/min at 5 mg/kg iv stat, 100-249. Details: dose 5 mg/kg, route intravenous. The format is ADME, organism-based, Canis lupus familiaris. Summed up: as §2

Among the data in ChEMBL document CHEMBL1122081, “2-(Aminomethyl)phenols, a new class of saluretic agents. 4. Effects of oxygen and/or nitrogen substitution” (J Med Chem, 1982) are Saluretic potency values, retold here.

As for `CN(C)S(=O)(=O)Oc1c(I)cc(C(C)(C)C)cc1CN.Cl`, the Saluretic potency is listed as 0.6 u equiv in data set [1], 2.4 u equiv in data set [2], 1.8 u equiv in data set [3] and 0.4 u equiv in data set [4].

As to `CCN(CC)C(=O)COc1c(I)cc(C(C)(C)C)cc1CN.Cl`, the Saluretic potency in data set [2] is recorded as under 0.3 u equiv; in data set [3], under 0.2 u equiv; in data set [5], 0 u equiv min-1.

Regarding `CC(C)(C)c1cc(I)c(O)c(CNC2=NCCC2)c1.Cl`, the Saluretic potency is given as under 0.3 u equiv in data set [2] and under 0.2 u equiv in data set [3].

For the compound `CC(C)(C)c1cc(I)c(O)c(CNCCN)c1.Cl`, the Saluretic potency is reported as 0.5 u equiv in data set [1]; 1.5 u equiv in data set [2]; 1.2 u equiv in data set [3]; 0 u equiv min-1 in data set [5]; 0.3 u equiv in data set [4].

Turning to `CC(C)(C)c1cc(I)c(O)c(CNC2CCCCC2)c1.Cl`, the Saluretic potency in data set [2] is listed as under 0.3 u equiv; in data set [3] it was under 0.2 u equiv.

As for `CC(C)(C)c1cc(I)c(OS(C)(=O)=O)c(CN)c1.Cl`, the Saluretic potency in data set [2] is listed as under 0.3 u equiv; in data set [3], under 0.2 u equiv.

On to `CC(C)(C)c1cc(I)c(OS(=O)(=O)c2ccccc2)c(CN)c1.Cl`, for which the Saluretic potency in data set [1] was 0.6 u equiv; in data set [2], 2.4 u equiv; in data set [3] it was 1.8 u equiv; in data set [4], 0.4 u equiv.

For the compound `COc1c(I)cc(C(C)(C)C)cc1CN.Cl`, the values for the Saluretic potency in data set [2], in data set [3] and in data set [5] were under 0.3 u equiv, under 0.2 u equiv and 0 u equiv min-1, respectively.

On to `CC(C)(C)c1cc(I)c(O)c(CNC2=NCCO2)c1`, for which the Saluretic potency in data set [2] was under 0.3 u equiv; in data set [3] it was under 0.2 u equiv.

Turning to `CC(C)(C)c1cc(Cl)c(O)c(C[n+]2ccc(N)cc2)c1.[Cl-]`, the Saluretic potency in data set [5] was 0 u equiv min-1.

As to `CC(C)(C)c1cc(I)c(O)c(CNC2=NCCN2)c1`, the Saluretic potency is reported as under 0.3 u equiv in data set [2], under 0.2 u equiv in data set [3] and 0 u equiv min-1 in data set [5].

For `COc1c(I)cc(C(C)(C)C)cc1C[N+](C)(C)C.[I-]`, the Saluretic potency in data set [5] was 0 u equiv min-1.

Take `CC(C)(C)c1cc(I)c2c(c1)CNC(=O)O2`: the Saluretic potency in data set [1] is on record as 0.4 u equiv; in data set [2], 0.9 u equiv; in data set [3], 0.7 u equiv.

As to `CC(C)(C)c1cc(I)c(O)c(C[N+](C)(C)C)c1.[I-]`, the Saluretic potency was under 0.3 u equiv in data set [2], 0.2 u equiv in data set [3] and 0 u equiv min-1 in data set [5].

For the compound `CN(C)Cc1cc(C(C)(C)C)cc(I)c1O`, the Saluretic potency in data set [1] was 2.7 u equiv; in data set [3] it was 3.3 u equiv; in data set [5], 0 u equiv min-1; in data set [4], 1.4 u equiv.

On to `CC(C)(C)c1cc(Cl)c(O)c(C[n+]2ccccc2)c1.[Cl-]`, for which the Saluretic potency was under 0.3 u equiv in data set [2], under 0.2 u equiv in data set [3] and 0 u equiv min-1 in data set [5].

With `CC(C)(C)c1cc(I)c(O)c(CNS(=O)(=O)O)c1`, the Saluretic potency in data set [1] is 0.5 u equiv; in data set [2], 1.5 u equiv; in data set [3], 1.2 u equiv; in data set [4] it was 0.3 u equiv.

With `CC(C)(C)c1cc(I)c(O)c(CNC(N)=O)c1`, the Saluretic potency is recorded as under 0.3 u equiv in data set [2], under 0.2 u equiv in data set [3] and 0 u equiv min-1 in data set [5].

In the case of `CC(C)(C)c1cc(Cl)c(O)c(CNS(N)(=O)=O)c1`, the Saluretic potency in data set [2] was under 0.3 u equiv; in data set [3], under 0.2 u equiv; in data set [5] it was 0 u equiv min-1.

`CC(C)(C)c1cc(I)c(O)c(CN=C(N)N)c1`: the Saluretic potency in data set [2] is recorded as under 0.3 u equiv; in data set [3] it was under 0.2 u equiv.

For the compound `CC(C)(C)OC(=O)NCc1cc(C(C)(C)C)cc(I)c1O`, the Saluretic potency in data set [2] is given as under 0.3 u equiv; in data set [3] it was under 0.2 u equiv.

Regarding `CC(C)(C)c1cc(Cl)c2c(c1)CNC(=O)CO2`, the figures for the Saluretic potency in data set [2] and in data set [3] were under 0.3 u equiv and under 0.2 u equiv, respectively.

As to `O=C(CCl)NCc1c(O)c(Cl)cc(Cl)c1Cl`, the Saluretic potency in data set [1] is recorded as 0.5 u equiv; in data set [2], 1.5 u equiv; in data set [3], 1.2 u equiv; in data set [5], 0 u equiv min-1; in data set [4], 0.3 u equiv.

As for `CC(C)(C)c1cc(I)c2c(c1)CNS(=O)(=O)O2`, the figures for the Saluretic potency in data set [2] and in data set [3] were under 0.3 u equiv and under 0.2 u equiv, respectively.

In the case of `Oc1c(Cl)cc(Cl)c(Cl)c1CN1CCOCC1`, the results for the Saluretic potency in data set [2], in data set [6] and in data set [3] were under 0.3 u equiv, 100 u equiv min-1 and under 0.2 u equiv, respectively.

As for `Oc1c(Cl)cc(Cl)c(Cl)c1CN1CCCCC1`, the Saluretic potency in data set [2] is under 0.3 u equiv; in data set [3] it was under 0.2 u equiv; in data set [5], 0 u equiv min-1.

Turning to `O=C(NCc1c(O)c(Cl)cc(Cl)c1Cl)C(F)(F)F`, the Saluretic potency is listed as 0.6 u equiv in data set [1], 2.4 u equiv in data set [2], 1.8 u equiv in data set [3] and 0.4 u equiv in data set [4].

`COc1c(Cl)cc(Cl)c(Cl)c1CN.Cl`: the figures for the Saluretic potency in data set [2], in data set [3] and in data set [5] were under 0.3 u equiv, under 0.2 u equiv and 0 u equiv min-1, respectively.

As for `CN1CCN(Cc2cc(C(C)(C)C)cc(Cl)c2O)CC1.Cl`, the results for the Saluretic potency in data set [2], in data set [3] and in data set [5] were under 0.3 u equiv, under 0.2 u equiv and 0 u equiv min-1, respectively.

With `CC(C)(C)c1cc(Cl)c2c(c1)CNCCO2.Cl`, the Saluretic potency in data set [2] is listed as under 0.3 u equiv; in data set [3], under 0.2 u equiv; in data set [5], 0 u equiv min-1.

Regarding `CC(C)(C)c1cc(I)c(O)c(CNC2=NCCS2)c1`, the values for the Saluretic potency in data set [2] and in data set [3] were under 0.3 u equiv and under 0.2 u equiv, respectively.

As for `CC(C)(C)c1cc(I)c(OS(=O)(=O)O)c(CN)c1`, the Saluretic potency is 1.4 u equiv in data set [1], 2.9 u equiv in data set [2], 2.4 u equiv in data set [3] and 0.5 u equiv in data set [4].

Regarding `CC(C)(C)c1cc(I)c(O)c(Cn2cnnn2)c1`, the Saluretic potency is recorded as under 0.3 u equiv in data set [2], 100 u equiv min-1 in data set [6] and under 0.2 u equiv in data set [3].

For `O=CNCc1c(O)c(Cl)cc(Cl)c1Cl`, the Saluretic potency is recorded as under 0.3 u equiv in data set [2], under 0.2 u equiv in data set [3] and 0 u equiv min-1 in data set [5].

For `CC(C)(C)c1cc(Cl)c(O)c(/C=N/N=C(N)N)c1`, the Saluretic potency is given as under 0.3 u equiv in data set [2], 100 u equiv min-1 in data set [6] and under 0.2 u equiv in data set [3].
